Test results as given in ChEMBL document CHEMBL2177094, “Structure dependence of long-chain [18F]fluorothia fatty acids as myocardial fatty acid oxidation probes” (J Med Chem, 2012).

Assays:
Heart [1] = test: Drug uptake in overnight fasted Sprague-Dawley rat heart at 9 to 11 MBq, iv at 5 mins by microPET analysis; assay type: ADME, organism-based; conditions: in vivo
Outline: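 Female rats fasted overnight, under isoflurane. 18F-labelled tracer (9–11 MBq) given into a tail vein. Dynamic PET acquisition over the upper thorax for 50 min, then a static whole-body scan 55–115 min post-injection. 2–5 rats per tracer.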

Muscle tissue [2] = test: Biodistribution in overnight fasted Sprague-Dawley rat muscle pellet fraction at 0.7 to 1.4 MBq, iv preincubated with POCA for 2 hrs before compound administration measured at 120 mins post treatment by Folch-type extraction method; assay type: ADME, organism-based; conditions: in vivo
Outline: (§1)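 Female Sprague-Dawley rats, fasted overnight, under isoflurane (3.5% induction, 1.5% maintenance). [18F] tracer in 0.5–1.0% BSA/saline was given by tail vein. POCA group: 30 mg/kg i.p. 120 min before tracer. About 0.5 g tissue was homogenized and sonicated in chloroform/methanol (2:1) at 0 °C, then 40% urea and 5% H2SO4 were added and spun 10 min at 1,800 g. Aqueous, organic and pellet fractions were counted as % of total.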

Liver [3] = test: Biodistribution in overnight fasted Sprague-Dawley rat liver organic fraction at 0.7 to 1.4 MBq, iv preincubated with POCA for 2 hrs before compound administration measured at 120 mins post treatment by Folch-type extraction method; assay type: ADME, organism-based; conditions: in vivo; outline: as §1
Liver [4] = test: Biodistribution in overnight fasted Sprague-Dawley rat liver aqueous fraction at 0.7 to 1.4 MBq, iv preincubated with POCA for 2 hrs before compound administration measured at 120 mins post treatment by Folch-type extraction method; assay type: ADME, organism-based; conditions: in vivo; outline: as §1
Heart [5] = test: Biodistribution in overnight fasted Sprague-Dawley rat heart pellet fraction at 0.7 to 1.4 MBq, iv preincubated with POCA for 2 hrs before compound administration measured at 120 mins post treatment by Folch-type extraction method; assay type: ADME, organism-based; conditions: in vivo; outline: as §1
Heart [6] = test: Biodistribution in overnight fasted Sprague-Dawley rat heart aqueous fraction at 0.7 to 1.4 MBq, iv preincubated with POCA for 2 hrs before compound administration measured at 120 mins post treatment by Folch-type extraction method; assay type: ADME, organism-based; conditions: in vivo; outline: as §1
Muscle tissue [7] = test: Biodistribution in overnight fasted Sprague-Dawley rat muscle aqueous fraction at 0.7 to 1.4 MBq, iv at 120 mins by Folch-type extraction method; assay type: ADME, organism-based; conditions: in vivo, 2 h; outline: as §1
Muscle tissue [8] = test: Biodistribution in overnight fasted Sprague-Dawley rat muscle pellet fraction at 0.7 to 1.4 MBq, iv preincubated with POCA for 2 hrs before compound administration measured at 30 mins post treatment by Folch-type extraction method; assay type: ADME, organism-based; conditions: in vivo, 0.5 h; outline: as §1
Liver [9] = test: Biodistribution in overnight fasted Sprague-Dawley rat liver pellet fraction at 0.7 to 1.4 MBq, iv preincubated with POCA for 2 hrs before compound administration measured at 30 mins post treatment by Folch-type extraction method; assay type: ADME, organism-based; conditions: in vivo, 0.5 h; outline: as §1
Liver [10] = test: Biodistribution in overnight fasted Sprague-Dawley rat liver aqueous fraction at 0.7 to 1.4 MBq, iv preincubated with POCA for 2 hrs before compound administration measured at 30 mins post treatment by Folch-type extraction method; assay type: ADME, organism-based; conditions: in vivo, 0.5 h; outline: as §1
Heart [11] = test: Biodistribution in overnight fasted Sprague-Dawley rat heart organic fraction at 0.7 to 1.4 MBq, iv preincubated with POCA for 2 hrs before compound administration measured at 30 mins post treatment by Folch-type extraction method; assay type: ADME, organism-based; conditions: in vivo, 0.5 h; outline: as §1
Muscle tissue [12] = test: Biodistribution in overnight fasted Sprague-Dawley rat muscle pellet fraction at 0.7 to 1.4 MBq, iv at 30 mins by Folch-type extraction method; assay type: ADME, organism-based; conditions: in vivo, 0.5 h; outline: as §1
Liver [13] = test: Biodistribution in overnight fasted Sprague-Dawley rat liver aqueous fraction at 0.7 to 1.4 MBq, iv at 30 mins by Folch-type extraction method; assay type: ADME, organism-based; conditions: in vivo, 0.5 h; outline: as §1
Heart [14] = test: Biodistribution in overnight fasted Sprague-Dawley rat heart organic fraction at 0.7 to 1.4 MBq, iv at 30 mins by Folch-type extraction method; assay type: ADME, organism-based; conditions: in vivo, 0.5 h; outline: as §1
Heart [15] = test: Biodistribution in overnight fasted Sprague-Dawley rat heart aqueous fraction at 0.7 to 1.4 MBq, iv at 30 mins by Folch-type extraction method; assay type: ADME, organism-based; conditions: in vivo, 0.5 h; outline: as §1
Bone [16] = test: Drug uptake in overnight fasted Sprague-Dawley rat bone at 0.7 to 1.4 MBq, iv preincubated with POCA for 2 hrs before compound administration measured at 120 mins post treatment; assay type: ADME, organism-based, Bone element; conditions: in vivo
Outline: (§2)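 Overnight-fasted female Sprague-Dawley rats under isoflurane received the [18F] tracer in 0.5–1.0% BSA/saline by tail vein. POCA group: 30 mg/kg i.p. 2 h before tracer. Tissues were excised at 30 or 120 min, weighed and gamma-counted with decay correction. Uptake = % dose kg/g, i.e. CPM tissue × body wt (kg) × 100 / (tissue wt (g) × CPM dose). n = 5–6.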

Kidney [17] = test: Drug uptake in overnight fasted Sprague-Dawley rat kidney at 0.7 to 1.4 MBq, iv preincubated with POCA for 2 hrs before compound administration measured at 120 mins post treatment; assay type: ADME, organism-based; conditions: in vivo
Outline: (§3)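 Female rats fasted overnight, under isoflurane (3.5% induction, 1.5% maintenance). 18F-labelled tracer formulated in 0.5–1.0% BSA/saline, injected via tail vein. Tissues harvested at 30 or 120 min, weighed, gamma-counted, decay-corrected. Uptake expressed as % dose kg/g, i.e. tissue CPM × body wt (kg) × 100 / (tissue wt (g) × dose CPM). POCA groups received 30 mg/kg i.p. 2 h before tracer. n = 5–6.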

Liver [18] = test: Drug uptake in overnight fasted Sprague-Dawley rat liver at 0.7 to 1.4 MBq, iv preincubated with POCA for 2 hrs before compound administration measured at 120 mins post treatment; assay type: ADME, organism-based; conditions: in vivo; outline: as §3
Lung [19] = test: Drug uptake in overnight fasted Sprague-Dawley rat lung at 0.7 to 1.4 MBq, iv preincubated with POCA for 2 hrs before compound administration measured at 120 mins post treatment; assay type: ADME, organism-based; conditions: in vivo; outline: as §3
Bone [20] = test: Drug uptake in overnight fasted Sprague-Dawley rat bone at 0.7 to 1.4 MBq, iv at 120 mins; assay type: ADME, organism-based, Bone element; conditions: in vivo, 2 h; outline: as §2
Kidney [21] = test: Drug uptake in overnight fasted Sprague-Dawley rat kidney at 0.7 to 1.4 MBq, iv at 120 mins; assay type: ADME, organism-based; conditions: in vivo, 2 h; outline: as §3
Blood [22] = test: Drug uptake in overnight fasted Sprague-Dawley rat blood at 0.7 to 1.4 MBq, iv at 120 mins; assay type: ADME, organism-based; conditions: in vivo, 2 h; outline: as §2
Muscle tissue [23] = test: Drug uptake in overnight fasted Sprague-Dawley rat muscle at 0.7 to 1.4 MBq, iv preincubated with POCA for 2 hrs before compound administration measured at 30 mins post treatment; assay type: ADME, organism-based; conditions: in vivo, 0.5 h; outline: as §3
Brain = test: Drug uptake in overnight fasted Sprague-Dawley rat brain at 0.7 to 1.4 MBq, iv preincubated with POCA for 2 hrs before compound administration measured at 30 mins post treatment; assay type: ADME, organism-based; conditions: in vivo, 0.5 h; outline: as §2
Lung [24] = test: Drug uptake in overnight fasted Sprague-Dawley rat lung at 0.7 to 1.4 MBq, iv preincubated with POCA for 2 hrs before compound administration measured at 30 mins post treatment; assay type: ADME, organism-based; conditions: in vivo, 0.5 h; outline: as §3
Heart [25] = test: Drug uptake in overnight fasted Sprague-Dawley rat heart at 0.7 to 1.4 MBq, iv preincubated with POCA for 2 hrs before compound administration measured at 30 mins post treatment; assay type: ADME, organism-based; conditions: in vivo, 0.5 h; outline: as §3
Bone [26] = test: Drug uptake in overnight fasted Sprague-Dawley rat bone at 0.7 to 1.4 MBq, iv at 30 mins; assay type: ADME, organism-based, Bone element; conditions: in vivo, 0.5 h; outline: as §2
Lung [27] = test: Drug uptake in overnight fasted Sprague-Dawley rat lung at 0.7 to 1.4 MBq, iv at 30 mins; assay type: ADME, organism-based; conditions: in vivo, 0.5 h; outline: as §3
Blood [28] = test: Drug uptake in overnight fasted Sprague-Dawley rat blood at 0.7 to 1.4 MBq, iv at 30 mins; assay type: ADME, organism-based; conditions: in vivo, 0.5 h; outline: as §2

Row | SMILES | Drug uptake (Heart [1]) | Drug uptake (Muscle tissue [2]) | Drug uptake (Liver [3]) | Drug uptake (Liver [4]) | Drug uptake (Heart [5]) | Drug uptake (Heart [6]) | Drug uptake (Muscle tissue [7]) | Drug uptake (Muscle tissue [8]) | Drug uptake (Liver [9]) | Drug uptake (Liver [10]) | Drug uptake (Heart [11]) | Drug uptake (Muscle tissue [12]) | Drug uptake (Liver [13]) | Drug uptake (Heart [14]) | Drug uptake (Heart [15]) | Drug uptake (Bone [16]) | Drug uptake (Kidney [17]) | Drug uptake (Liver [18]) | Drug uptake (Lung [19]) | Drug uptake (Bone [20]) | other results
1 | O=C(O)CCCCSCCCCCCCCCCCC[18F] | Active | 31.41% | 64.78% | 7.45% | 22.48% | 3.3% | 18.18% | 48.85% | 34.35% | 10.75% | 63.99% | 38.95% | 9.65% | 25.81% | 4.02% | 0.2104 %IDKg/g | 0.1554 %IDKg/g | 0.419 %IDKg/g | 0.0536 %IDKg/g | 0.2467 %IDKg/g | Drug uptake (Kidney [21]): 0.1629 %IDKg/g; Drug uptake (Blood [22]): 0.0241 %IDKg/g; Drug uptake (Muscle tissue [23]): 0.0639 %IDKg/g; Drug uptake (Brain): 0.0879 %IDKg/g; Drug uptake (Lung [24]): 0.1163 %IDKg/g; Drug uptake (Heart [25]): 0.3331 %IDKg/g; Drug uptake (Bone [26]): 0.1171 %IDKg/g; Drug uptake (Lung [27]): 0.0621 %IDKg/g; Drug uptake (Blood [28]): 0.029 %IDKg/g
2 | O=C(O)CCSCCCCCCCCCCCCCC[18F] | Active | 32.62% | 67.69% | 10.23% | 21.68% | 3.39% | 11.58% | 27.04% | 16.53% | 31.69% | 67.58% | 32.22% | 15.36% | 17.29% | 3.97% | 0.4042 %IDKg/g | 0.0947 %IDKg/g | 0.1341 %IDKg/g | 0.0244 %IDKg/g | 0.2934 %IDKg/g | Drug uptake (Kidney [21]): 0.0726 %IDKg/g; Drug uptake (Blood [22]): 0.0098 %IDKg/g; Drug uptake (Muscle tissue [23]): 0.0443 %IDKg/g; Drug uptake (Brain): 0.0385 %IDKg/g; Drug uptake (Lung [24]): 0.0998 %IDKg/g; Drug uptake (Heart [25]): 0.1814 %IDKg/g; Drug uptake (Bone [26]): 0.2309 %IDKg/g; Drug uptake (Lung [27]): 0.0755 %IDKg/g; Drug uptake (Blood [28]): 0.0392 %IDKg/g
3 | O=C(O)CCSCCCCCCCCCCCC[18F] | Active | 32.69% | 50% | 11.52% | 24.47% | 7.53% | 16.17% | 32.63% | 38.07% | 20.23% | 51.9% | 43.18% | 13.52% | 38.56% | 2.63% | 0.6549 %IDKg/g | 0.1637 %IDKg/g | 0.4433 %IDKg/g | 0.0472 %IDKg/g | 0.3143 %IDKg/g | Drug uptake (Kidney [21]): 0.1014 %IDKg/g; Drug uptake (Blood [22]): 0.0105 %IDKg/g; Drug uptake (Muscle tissue [23]): 0.0333 %IDKg/g; Drug uptake (Brain): 0.04879 %IDKg/g; Drug uptake (Lung [24]): 0.0676 %IDKg/g; Drug uptake (Heart [25]): 0.0792 %IDKg/g; Drug uptake (Bone [26]): 0.235 %IDKg/g; Drug uptake (Lung [27]): 0.099 %IDKg/g; Drug uptake (Blood [28]): 0.07 %IDKg/g
4 | O=C(O)CCSCCCC/C=C\CCCCCCCC[18F] | Active | 35.36% | 68.06% | 8.1% | 29.14% | 4.19% | 9.91% | 32.74% | 24.88% | 16.3% | 62.03% | 59.12% | 8.43% | 8.46% | 2.86% | 0.299 %IDKg/g | 0.0611 %IDKg/g | 0.1666 %IDKg/g | 0.0179 %IDKg/g | 0.461 %IDKg/g | Drug uptake (Kidney [21]): 0.1244 %IDKg/g; Drug uptake (Blood [22]): 0.0185 %IDKg/g; Drug uptake (Muscle tissue [23]): 0.0297 %IDKg/g; Drug uptake (Brain): 0.0368 %IDKg/g; Drug uptake (Lung [24]): 0.0458 %IDKg/g; Drug uptake (Heart [25]): 0.1155 %IDKg/g; Drug uptake (Bone [26]): 0.1531 %IDKg/g; Drug uptake (Lung [27]): 0.0496 %IDKg/g; Drug uptake (Blood [28]): 0.0441 %IDKg/g
